One block for each molecule: values may come before it.
Key:
Format in all cases: organism-based
[1] = target: T1, Angiotensin-converting enzyme (Rattus norvegicus) (UniProt P47820); experiment: Compound was tested for plasma inhibition of Angiotensin I converting enzyme activity in the conscious rat. Expressed as Inhibition of AI pressor response at 6 hr at a dose of 10 mg/kg po; parameters: dose 10 mg/kg
T1 sequence (whole entry): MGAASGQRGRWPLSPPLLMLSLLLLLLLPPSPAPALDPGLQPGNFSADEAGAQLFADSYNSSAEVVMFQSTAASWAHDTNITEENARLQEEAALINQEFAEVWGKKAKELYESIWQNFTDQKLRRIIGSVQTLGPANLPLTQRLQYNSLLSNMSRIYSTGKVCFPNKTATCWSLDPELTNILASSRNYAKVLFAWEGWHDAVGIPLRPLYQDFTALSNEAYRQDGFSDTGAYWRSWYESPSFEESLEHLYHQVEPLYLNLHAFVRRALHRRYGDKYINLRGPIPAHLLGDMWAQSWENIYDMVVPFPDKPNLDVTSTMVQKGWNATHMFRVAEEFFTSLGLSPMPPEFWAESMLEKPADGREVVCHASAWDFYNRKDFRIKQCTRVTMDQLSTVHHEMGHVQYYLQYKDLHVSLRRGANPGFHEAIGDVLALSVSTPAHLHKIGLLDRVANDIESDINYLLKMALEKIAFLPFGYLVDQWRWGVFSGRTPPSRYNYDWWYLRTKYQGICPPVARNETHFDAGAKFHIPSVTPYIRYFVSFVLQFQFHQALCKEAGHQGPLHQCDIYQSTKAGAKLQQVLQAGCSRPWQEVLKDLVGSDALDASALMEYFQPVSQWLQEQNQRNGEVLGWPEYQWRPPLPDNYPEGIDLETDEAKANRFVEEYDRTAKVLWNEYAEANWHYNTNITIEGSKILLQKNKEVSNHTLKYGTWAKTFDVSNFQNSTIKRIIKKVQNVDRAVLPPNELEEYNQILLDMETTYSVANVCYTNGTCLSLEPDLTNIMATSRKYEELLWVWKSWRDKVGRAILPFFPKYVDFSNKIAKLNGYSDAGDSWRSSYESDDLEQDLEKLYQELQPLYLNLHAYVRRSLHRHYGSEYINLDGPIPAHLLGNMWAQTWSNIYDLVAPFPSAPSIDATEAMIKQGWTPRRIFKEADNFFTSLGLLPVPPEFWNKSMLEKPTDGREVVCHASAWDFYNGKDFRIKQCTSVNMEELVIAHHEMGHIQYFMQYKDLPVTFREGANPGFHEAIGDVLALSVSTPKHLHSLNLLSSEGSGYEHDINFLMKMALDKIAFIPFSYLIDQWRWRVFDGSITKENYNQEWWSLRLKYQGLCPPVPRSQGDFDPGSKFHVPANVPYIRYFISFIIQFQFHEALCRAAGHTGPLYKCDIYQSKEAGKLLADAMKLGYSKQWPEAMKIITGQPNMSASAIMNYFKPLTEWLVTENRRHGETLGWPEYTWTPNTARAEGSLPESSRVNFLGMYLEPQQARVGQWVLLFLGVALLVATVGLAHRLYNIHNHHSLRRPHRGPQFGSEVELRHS
Method in brief: (§1)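 Male conscious normotensive Sprague-Dawley rats (275-390 g), prepared under methohexital sodium (75 mg/kg ip) with femoral arterial and venous catheters. The next day, pressor responses to three angiotensin-I challenges (300 ng/kg iv) were recorded. Compound was then given orally and angiotensin-I challenges were repeated at set times. Percent inhibition is relative to the mean of the three baseline responses.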

[2] = target: T1, Angiotensin-converting enzyme (Rattus norvegicus); experiment: Compound was tested for plasma inhibition of Angiotensin I converting enzyme activity in the conscious rat. Expressed as Inhibition of AI pressor response at 4 hr at a dose of 10 mg/kg po; parameters: dose 10 mg/kg
Method in brief: (§2)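 Male conscious normotensive Sprague-Dawley rats (275-390 g), given femoral arterial and venous catheters under methohexital sodium (75 mg/kg ip) anesthesia. Next day, pressor responses to three angiotensin-I challenges (300 ng/kg iv) recorded by direct arterial pressure. Compound then dosed orally, and AI challenge repeated at set times. Each post-dose response compared with the mean of the three baseline responses, giving % inhibition.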

[3] = target: T1, Angiotensin-converting enzyme (Rattus norvegicus); experiment: Compound was tested for plasma inhibition of Angiotensin I converting enzyme activity in the conscious rat. Expressed as Inhibition of AI pressor response at 1 hr at a dose of 10 mg/kg po; parameters: dose 10 mg/kg; method in brief: as §2
[4] = target: T1, Angiotensin-converting enzyme (Rattus norvegicus); experiment: Compound was tested for plasma inhibition of Angiotensin I converting enzyme activity in the conscious rat. Expressed as Inhibition of AI pressor response at 2 hr at a dose of 10 mg/kg po; parameters: dose 10 mg/kg; method in brief: as §2
[5] = target: T1, Angiotensin-converting enzyme (Rattus norvegicus); experiment: Compound was tested for plasma inhibition of Angiotensin I converting enzyme activity in the conscious rat. Expressed as Inhibition of AI pressor response at 6 hr at a dose of 12.4 mg/kg po; parameters: dose 12.4 mg/kg; method in brief: as §1
[6] = target: T1, Angiotensin-converting enzyme (Rattus norvegicus); experiment: Compound was tested for plasma inhibition of Angiotensin I converting enzyme activity in the conscious rat. Expressed as Inhibition of AI pressor response at 2 hr at a dose of 12.4 mg/kg po; parameters: dose 12.4 mg/kg; method in brief: as §2
[7] = target: T1, Angiotensin-converting enzyme (Rattus norvegicus); experiment: Compound was tested for plasma inhibition of Angiotensin I converting enzyme activity in the conscious rat. Expressed as Inhibition of AI pressor response at 4 hr at a dose of 12.4 mg/kg po; parameters: dose 12.4 mg/kg; method in brief: as §2
[8] = target: T1, Angiotensin-converting enzyme (Rattus norvegicus); experiment: Compound was tested for plasma inhibition of Angiotensin I converting enzyme activity in the conscious rat. Expressed as Inhibition of AI pressor response at 1 hr at a dose of 12.4 mg/kg po; parameters: dose 12.4 mg/kg; method in brief: as §2
[9] = target: T1, Angiotensin-converting enzyme (Rattus norvegicus); experiment: Compound was tested for plasma inhibition of Angiotensin I converting enzyme activity in the conscious rat. Expressed as Inhibition of AI pressor response at 4 hr at a dose of 12.8 mg/kg po; parameters: dose 12.8 mg/kg; method in brief: as §2
[10] = target: T1, Angiotensin-converting enzyme (Rattus norvegicus); experiment: Compound was tested for plasma inhibition of Angiotensin I converting enzyme activity in the conscious rat. Expressed as Inhibition of AI pressor response at 6 hr at a dose of 12.8 mg/kg po; parameters: dose 12.8 mg/kg; method in brief: as §1
[11] = target: T1, Angiotensin-converting enzyme (Rattus norvegicus); experiment: Compound was tested for plasma inhibition of Angiotensin I converting enzyme activity in the conscious rat. Expressed as Inhibition of AI pressor response at 1 hr at a dose of 12.8 mg/kg po; parameters: dose 12.8 mg/kg; method in brief: as §2
[12] = target: T1, Angiotensin-converting enzyme (Rattus norvegicus); experiment: Compound was tested for plasma inhibition of Angiotensin I converting enzyme activity in the conscious rat. Expressed as Inhibition of AI pressor response at 2 hr at a dose of 12.8 mg/kg po; parameters: dose 12.8 mg/kg; method in brief: as §2
[13] = target: T1, Angiotensin-converting enzyme (Rattus norvegicus); experiment: Compound was tested for plasma inhibition of Angiotensin I converting enzyme activity in the conscious rat. Expressed as Inhibition of AI pressor response at 1 hr at a dose of 13.1 mg/kg po; parameters: dose 13.1 mg/kg; method in brief: as §2
[14] = target: T1, Angiotensin-converting enzyme (Rattus norvegicus); experiment: Compound was tested for plasma inhibition of Angiotensin I converting enzyme activity in the conscious rat. Expressed as Inhibition of AI pressor response at 2 hr at a dose of 13.1 mg/kg po; parameters: dose 13.1 mg/kg; method in brief: as §2
[15] = target: T1, Angiotensin-converting enzyme (Rattus norvegicus); experiment: Compound was tested for plasma inhibition of Angiotensin I converting enzyme activity in the conscious rat. Expressed as Inhibition of AI pressor response at 6 hr at a dose of 13.1 mg/kg po; parameters: dose 13.1 mg/kg; method in brief: as §1
[16] = target: T1, Angiotensin-converting enzyme (Rattus norvegicus); experiment: Compound was tested for plasma inhibition of Angiotensin I converting enzyme activity in the conscious rat. Expressed as Inhibition of AI pressor response at 4 hr at a dose of 13.1 mg/kg po; parameters: dose 13.1 mg/kg; method in brief: as §1
[17] = target: T1, Angiotensin-converting enzyme (Rattus norvegicus); experiment: Compound was tested for plasma inhibition of Angiotensin I converting enzyme activity in the conscious rat. Expressed as Inhibition of AI pressor response at 6 hr at a dose of 11.7 mg/kg po; parameters: dose 11.7 mg/kg; method in brief: as §1
[18] = target: T1, Angiotensin-converting enzyme (Rattus norvegicus); experiment: Compound was tested for plasma inhibition of Angiotensin I converting enzyme activity in the conscious rat. Expressed as Inhibition of AI pressor response at 4 hr at a dose of 11.7 mg/kg po; parameters: dose 11.7 mg/kg; method in brief: as §2
[19] = target: T1, Angiotensin-converting enzyme (Rattus norvegicus); experiment: Compound was tested for plasma inhibition of Angiotensin I converting enzyme activity in the conscious rat. Expressed as Inhibition of AI pressor response at 1 hr at a dose of 11.7 mg/kg po; parameters: dose 11.7 mg/kg; method in brief: as §2
[20] = target: T1, Angiotensin-converting enzyme (Rattus norvegicus); experiment: Compound was tested for plasma inhibition of Angiotensin I converting enzyme activity in the conscious rat. Expressed as Inhibition of AI pressor response at 2 hr at a dose of 11.7 mg/kg po; parameters: dose 11.7 mg/kg; method in brief: as §2
[21] = target: T1, Angiotensin-converting enzyme (Rattus norvegicus); experiment: Compound was tested for plasma inhibition of Angiotensin I converting enzyme activity in the conscious rat. Expressed as Inhibition of AI pressor response at 6 hr at a dose of 12.7 mg/kg po; parameters: dose 12.7 mg/kg; method in brief: as §1
[22] = target: T1, Angiotensin-converting enzyme (Rattus norvegicus); experiment: Compound was tested for plasma inhibition of Angiotensin I converting enzyme activity in the conscious rat. Expressed as Inhibition of AI pressor response at 4 hr at a dose of 12.7 mg/kg po; parameters: dose 12.7 mg/kg; method in brief: as §2
[23] = target: T1, Angiotensin-converting enzyme (Rattus norvegicus); experiment: Compound was tested for plasma inhibition of Angiotensin I converting enzyme activity in the conscious rat. Expressed as Inhibition of AI pressor response at 2 hr at a dose of 12.7 mg/kg po; parameters: dose 12.7 mg/kg; method in brief: as §2
[24] = target: T1, Angiotensin-converting enzyme (Rattus norvegicus); experiment: Compound was tested for plasma inhibition of Angiotensin I converting enzyme activity in the conscious rat. Expressed as Inhibition of AI pressor response at 1 hr at a dose of 12.7 mg/kg po; parameters: dose 12.7 mg/kg; method in brief: as §2

SMILES: CC(=O)S[C@@H](C(=O)NC1(C(=O)N[C@@H](Cc2ccc(O)cc2)C(=O)OCC(C)C)CCCC1)C(C)C
- inhibition [5]: 20%
- inhibition [6]: 77%
- inhibition [7]: 69%
- inhibition [8]: 76%

SMILES: CCOC(=O)[C@H](Cc1ccc(OC(C)=O)cc1)NC(=O)C1(NC(=O)[C@H](SC(C)=O)C(C)C)CCCC1
- inhibition [9]: 31%
- inhibition [10]: 16%
- inhibition [11]: 64%
- inhibition [12]: 52%

SMILES: CCOC(=O)[C@H](Cc1ccc(O)cc1)NC(=O)C1(NC(=O)[C@H](SC(=O)CN(C)C)C(C)C)CCCC1
- inhibition [9]: 35%
- inhibition [10]: 18%
- inhibition [11]: 70%
- inhibition [12]: 63%

SMILES: CCOC(=O)[C@H](Cc1ccc(OC)cc1)NC(=O)C1(NC(=O)[C@H](SC(=O)COC)C(C)C)CCCC1
- inhibition [17]: 52%
- inhibition [18]: 76%
- inhibition [19]: 81%
- inhibition [20]: 91%

SMILES: CC(=O)S[C@@H](C(=O)NC1(C(=O)N[C@@H](Cc2ccc(O)cc2)C(=O)OC2CCCC2)CCCC1)C(C)C
- inhibition [21]: 29%
- inhibition [22]: 33%
- inhibition [23]: 51%
- inhibition [24]: 58%

Results, then the molecule that gave them:

- inhibition [1]: 16%
- inhibition [2]: 39%
- inhibition [3]: 100%
- inhibition [4]: 77%
SMILES: CCOC(=O)[C@H](CCc1ccccc1)N[C@H]1CCc2ccccc2N(CC(=O)O)C1=O

- inhibition [1]: 47%
- inhibition [2]: 83%
- inhibition [3]: 86%
- inhibition [4]: 81%
SMILES: CCOC(=O)[C@H](Cc1ccc(O)cc1)NC(=O)C1(NC(=O)[C@H](SC(C)=O)C(C)C)CCCC1

- inhibition [13]: 72%
- inhibition [14]: 74%
- inhibition [15]: 28%
- inhibition [16]: 54%
SMILES: CC(=O)S[C@@H](C(=O)NC1(C(=O)N[C@@H](Cc2ccc(O)cc2)C(=O)OCc2ccccc2)CCCC1)C(C)C

- inhibition [13]: 50%
- inhibition [14]: 35%
- inhibition [15]: 4%
- inhibition [16]: 23%
SMILES: CCOC(=O)[C@H](Cc1ccc(OC(=O)CC)cc1)NC(=O)C1(NC(=O)[C@H](SC(C)=O)C(C)C)CCCC1
